The nature of experiment [1]: Stent coated compound was evaluated for mercury displaceable NO before sterilization (Electron-Beam Radiation). In kind it is functional.
Experiment [2] in a line: Stent coated compound was evaluated for mercury displaceable NO after sterilization (Electron-Beam Radiation). It is filed as functional.
Experiment [3] deals with Coronary artery smooth muscle cell line. The experiment is described as follows: (§1) In vitro antiproliferative effect on cultured human coronary artery smooth muscle cells (hCASMC). In kind it is functional, cell-based. In a few lines:
(§2)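 Human coronary artery smooth muscle cells seeded at 3×10^4 per well in SmGM2 growth medium; compound added from 1000× ethanol stock 3-4 h after seeding, ethanol vehicle controls, n = 4 per point. After 68-72 h cells trypsinized and viable (Trypan Blue negative) cells counted by hemacytometer; mean ± SD.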

In experiment [4] the test system is Oryctolagus cuniculus. The experiment is described as follows: In vivo nitric oxide(NO) release was determined by the coated stent compound in rabbit iliac at 0 h; value expressed as mercury displaceable nitric oxide. It is filed as functional.
The subject of experiment [5] is Oryctolagus cuniculus. The experiment is described as follows: In vivo nitric oxide(NO) release was determined by the coated stent compound in rabbit iliac at 6 hrs; value expressed as mercury displaceable nitric oxide. In kind it is functional. Summed up:
(§3)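 Coated stent deployed in rabbit iliac artery, position confirmed by angiography; 6 h later animal euthanized with 120 mg/kg iv sodium pentobarbital, stent recovered from the artery and nitrosothiol/NO content measured by chemiluminescence; retained content expressed relative to original load.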

Experiment [6] deals with Oryctolagus cuniculus. The experiment is described as follows: In vivo nitric oxide(NO) release was determined by the coated stent compound in rabbit iliac at 6 hrs; value expressed as percent remaining nitric oxide. In kind it is functional. In a few lines:
as §3

For experiment [7], the species on record is Oryctolagus cuniculus. The experiment is described as follows: In vitro antiplatelet aggregatory effect in rabbit platelet rich plasma (PRP). It is filed as functional. In a few lines: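 Rabbit blood collected 10:1 into 3.8% trisodium citrate pH 6.5, spun 180g 15 min at 21 °C to give PRP. PRP preincubated 2 min at 37 °C with compound (500× ethanol stock), then aggregation induced with ADP (5–10 μM) and followed in an aggregometer; percent inhibition calculated relative to maximum aggregation amplitude.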

For another experiment, the species on record is Homo sapiens. Described as §1. In kind it is functional. Summed up:
as §2

For experiment [8], the species on record is Oryctolagus cuniculus. The experiment is described as follows: Compound was evaluated to determine the stenosis in Rabbit Iliac Arteries. It is filed as functional.
Experiment [9] is filed under the species Oryctolagus cuniculus. The experiment is described as follows: Compound was evaluated to determine the stenosis in Rabbit Iliac Arteries value expressed as difference from bare stents. It is filed as functional.
The species entered for experiment [10] is Oryctolagus cuniculus. The experiment is described as follows: Compound was evaluated to determine the stenosis in Rabbit Iliac Arteries value expressed as difference from polymer coated stents. In kind it is functional.
For experiment [11], the species on record is Oryctolagus cuniculus. The experiment is described as follows: Compound was evaluated to determine the stenosis in Rabbit Iliac Arteries value expressed as net effect of NO over paclitaxel coated stents. It is filed as functional.

This note sets out measurements from ChEMBL document CHEMBL1149158, “Combination of paclitaxel and nitric oxide as a novel treatment for the reduction of restenosis” (J Med Chem, 2004).

In the case of `CC(=O)O[C@H]1C(=O)[C@@]2(C)C([C@H](OC(=O)c3ccccc3)[C@]3(O)C[C@H](OC(=O)[C@H](O)[C@@H](NC(=O)c4ccccc4)c4ccccc4)C(C)=C1C3(C)C)[C@]1(OC(C)=O)CO[C@@H]1C[C@@H]2OC(=O)CC(C)(C)SN=O` (some centres not stated) [listing 1 of 2 here], the Activity in experiment [1] was determined as 349 nM stent-1; in experiment [2], 316 nM stent-1.
In general, IC50 refers to the concentration that gives 50% inhibition. Read a high IC50 as a need for much substance. For the compound `CC(=O)O[C@H]1C(=O)[C@@]2(C)C([C@H](OC(=O)c3ccccc3)[C@]3(O)C[C@H](OC(=O)[C@H](O)[C@@H](NC(=O)c4ccccc4)c4ccccc4)C(C)=C1C3(C)C)[C@]1(OC(C)=O)CO[C@@H]1C[C@@H]2OC(=O)CC(C)(C)S` (some centres not stated), the IC50 in [3] came out at 20 nM.
On to `CC(=O)O[C@H]1C(=O)[C@@]2(C)C([C@H](OC(=O)c3ccccc3)[C@]3(O)C[C@H](OC(=O)[C@H](O)[C@@H](NC(=O)c4ccccc4)c4ccccc4)C(C)=C1C3(C)C)[C@]1(OC(C)=O)CO[C@@H]1C[C@@H]2OC(=O)CC(C)(C)SN=O.CN(C)C(=O)CC1(SN=O)C2CC3CC(C2)CC1C3` (some centres not stated) [listing 1 of 2 here], for which the Activity in [1] was determined as 733 nM stent-1; in experiment [2], 746 nM stent-1.
Regarding `CC(=O)O[C@H]1C(=O)[C@@]2(C)C([C@H](OC(=O)c3ccccc3)[C@]3(O)C[C@H](OC(=O)[C@H](O)[C@@H](NC(=O)c4ccccc4)c4ccccc4)C(C)=C1C3(C)C)[C@]1(OC(C)=O)CO[C@@H]1C[C@@H]2OC(=O)CC(C)(C)SN=O` (some centres not stated) [listing 2 of 2 here], the results for the Activity in the experiment on Oryctolagus cuniculus [4], in the experiment with Oryctolagus cuniculus [5] and with Oryctolagus cuniculus [6] were 369 nmol/stent, 214 nM stent-1 and 65%, respectively. Moreover, the IC50 in the experiment listed under Oryctolagus cuniculus [7] was 10000 nM; in the experiment listed under Homo sapiens it was around 20 nM.
As to `CN(C)C(=O)CC1(SN=O)C2CC3CC(C2)CC1C3` (configuration not stated), the half-maximal inhibitory concentration (IC50) in experiment [3] was 15000 nM. Besides, the Activity stood at 417 nmol/stent in the experiment on Oryctolagus cuniculus [4]; 18 nM stent-1 with Oryctolagus cuniculus [5]; 5% in the experiment with Oryctolagus cuniculus [6]; 436 nM stent-1 in [1]; 440 nM stent-1 in experiment [2].
`CC(=O)O[C@H]1C(=O)[C@@]2(C)[C@H]([C@H](OC(=O)c3ccccc3)[C@]3(O)C[C@H](OC(=O)[C@H](O)[C@@H](NC(=O)c4ccccc4)c4ccccc4)C(C)=C1C3(C)C)[C@]1(OC(C)=O)CO[C@@H]1C[C@@H]2O` [PACLITAXEL] displayed an IC50 in [3] of around 1 nM. For the same compound, in the experiment filed under Oryctolagus cuniculus [8], the Stenosis is 22.6%. Also, the Activity in the experiment listed under Oryctolagus cuniculus [9] is 23%; in the experiment filed under Oryctolagus cuniculus [10], -11%.
`CC(=O)O[C@H]1C(=O)[C@@]2(C)C([C@H](OC(=O)c3ccccc3)[C@]3(O)C[C@H](OC(=O)[C@H](O)[C@@H](NC(=O)c4ccccc4)c4ccccc4)C(C)=C1C3(C)C)[C@]1(OC(C)=O)CO[C@@H]1C[C@@H]2OC(=O)CC(C)(C)SN=O.CN(C)C(=O)CC1(SN=O)C2CC3CC(C2)CC1C3` (some centres not stated) [listing 2 of 2 here] had a Stenosis in the experiment filed under Oryctolagus cuniculus [8] of 15%. The Activity in the experiment listed under Oryctolagus cuniculus [9] is -18%; in the experiment listed under Oryctolagus cuniculus [10] it was -41%; in the experiment listed under Oryctolagus cuniculus [11], -34%; in the experiment on Oryctolagus cuniculus [4], 627 nmol/stent; in the experiment on Oryctolagus cuniculus [5], 209 nM stent-1; with Oryctolagus cuniculus [6] it was 31%.
